Compound activity: PubChem BioAssay, several laboratories
Apaf1 inhib: human Apaf-1 inhibition. inhibition, % at 20 µM. reconstituted apoptosome caspase-3 activity, DEVD-Rh110 fluorescence. O14727. 330,000 compounds, 0.71% hits. AID 489030; active = inhibition of at least 40% at 20 µM;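 note: plate controls were DMSO wells for no effect and DEVD-CHO caspase inhibitor wells for full effect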
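Material: reconstituted apoptosome with Apaf-1, cytochrome c, caspase-9, procaspase-3, dATP. Technique: Rh110 fluorescence intensity. Buffer or medium: pH 7.5 Hepes buffer with CHAPS, BSA, DTT. Times: 30 min plus 50 min, RT.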
MEKK3 PB1 HTS: raises or lowers MEK5 binding to the human MEKK3 PB1 domain | binding response (% of control), % at 10 µM | Q99759 | bead-based flow cytometry, Alexa488-MEK5 binding to MEKK3; actives lie on both sides; 0 = blocked by unlabeled MEK5, 100 = vehicle | 290,000 compounds, 1.4% hits;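 active = binding response more than 3 SD above or below the average of its plate-row segment, actives on both sides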;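 note: Alexa488 bead fluorescence after subtracting the streptavidin-only scavenger bead signal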
Target sequence (Q99759 whole entry, looked up, the tested form may be a part): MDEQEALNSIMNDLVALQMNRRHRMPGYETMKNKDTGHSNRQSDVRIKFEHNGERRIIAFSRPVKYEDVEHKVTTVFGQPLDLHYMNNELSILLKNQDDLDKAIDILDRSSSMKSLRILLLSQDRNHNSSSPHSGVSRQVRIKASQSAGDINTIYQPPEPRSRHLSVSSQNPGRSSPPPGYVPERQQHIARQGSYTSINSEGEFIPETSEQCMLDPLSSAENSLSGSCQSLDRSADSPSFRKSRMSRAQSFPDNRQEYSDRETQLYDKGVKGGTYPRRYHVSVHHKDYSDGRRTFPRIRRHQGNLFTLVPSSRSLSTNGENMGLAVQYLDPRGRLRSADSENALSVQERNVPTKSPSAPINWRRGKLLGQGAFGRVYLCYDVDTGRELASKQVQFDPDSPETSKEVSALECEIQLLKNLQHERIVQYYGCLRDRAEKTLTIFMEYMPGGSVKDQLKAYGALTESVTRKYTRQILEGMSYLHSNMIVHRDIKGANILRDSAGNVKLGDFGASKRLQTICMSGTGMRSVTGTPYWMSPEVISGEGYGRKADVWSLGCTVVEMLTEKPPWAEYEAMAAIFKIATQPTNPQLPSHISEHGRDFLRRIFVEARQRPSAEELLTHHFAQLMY
MEKK2 WT-MEK5: raises or lowers MEK5 binding to wildtype human MEKK2 PB1 domain; Q9Y2U5; bead flow cytometry, Alexa488-MEK5 binding to MEKK2 WT; actives lie on both sides; binding response (% of control), % at 10 µM; 290,000 compounds, 1.1% hits; AID 1531; in the data active = binding response below about 67% or above about 130%
UBC13 polyUb: blocks human UBC13 polyubiquitin chain formation. 330,000 compounds, 0.47% hits. TR-FRET. inhibition, % at 20 µM. P61088. AID 485273; in the data active = inhibition above about 45%, passing the limit was not always enough
MEKK2 mut-MEK5: signal of MEK5 binding to mutant human MEKK2 PB1 domain; bead flow cytometry, Alexa488-MEK5 binding to MEKK2 mutant; percent response, % at 10 µM; 290,000 compounds, 0.35% hits; AID 1530; in the data active = percent response above about 24%, passing the limit was not always enough
MEKK2wt confirm: raises or lowers MEK5 binding to wildtype human MEKK2, retest | shares compounds with MEKK3 PB1 HTS | bead flow cytometry, Alexa488-MEK5 binding to MEKK2 WT; actives lie on both sides | binding response (% of control), % at 10 µM | 5,900 compounds, 2.4% hits; in the data active = binding response below about 16% or above about 210%; inactive = in between
MEKK2mut-MEK5: signal of MEK5 binding to mutant human MEKK2, retest. bead flow cytometry, Alexa488-MEK5 binding to MEKK2 mutant. AID 1893. 5,900 compounds, 2% hits. percent response, % at 10 µM. shares compounds with MEKK3 PB1 HTS; in the data active = percent response mostly above about 71%, no sharp cut-off; inactive = mostly below about 38%;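 note: higher means compound restores mutant binding toward wildtype level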
MEKK3 confirm: MEKK3-MEK5 PB1 inhibition, single concentration confirmation. shares compounds with MEKK3 PB1 HTS. bead flow cytometry, Alexa488-MEK5 binding to MEKK3; hits give low values. binding response (% of control), % at 10 µM. 5,900 compounds, 1.8% hits;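 active = binding response below 72% of control, or above a set upper limit, though filed actives all read lower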;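 note: 100% = DMSO only wells and 0% = binding blocked by excess unlabeled MEK5; lower values mean stronger disruption of MEK5 binding to MEKK3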
* hit, by the source's call; [ ] = another dose, or the depositor's remark. Shown are actives, neighbours in structure and some others; about 2.9% of the full set was active somewhere.

Screening CCOC(=O)CCCc1ccc(/C(C)=N/NC(N)=S)cc1 returned Apaf1 inhib -21, MEKK3 PB1 HTS 98, MEKK2 WT-MEK5 90, UBC13 polyUb 2 and MEKK2 mut-MEK5 -5.
CC1(C)CC(O)C(C(O)c2cccc([N+](=O)[O-])c2)C(C)(C)N1 (stereo not given) was read as Apaf1 inhib 1, MEKK3 PB1 HTS 148*, MEKK2 WT-MEK5 111, UBC13 polyUb -4, MEKK2 mut-MEK5 1, MEKK2wt confirm 99, MEKK2mut-MEK5 5 and MEKK3 confirm 103.
`COc1ccccc1-c1ccc(SCc2cccc(F)c2)nn1` gave Apaf1 inhib -9, MEKK3 PB1 HTS 101, MEKK2 WT-MEK5 97, UBC13 polyUb 1 and MEKK2 mut-MEK5 -3.
COc1ccccc1NC(=O)Cn1nnc(-c2ccccc2NC(=O)c2cc3ccccc3oc2=O)n1 was read as Apaf1 inhib 3, MEKK3 PB1 HTS 76*[inhibitor], MEKK2 WT-MEK5 81, UBC13 polyUb -1, MEKK2 mut-MEK5 -7, MEKK2wt confirm 98, MEKK2mut-MEK5 -1 and MEKK3 confirm 99.
Screening CS(=O)(=O)N1CCN(c2ccc(NC(=O)C(c3ccccc3)c3ccccc3)cc2)CC1 returned Apaf1 inhib 7, MEKK3 PB1 HTS 108, MEKK2 WT-MEK5 110, UBC13 polyUb -2 and MEKK2 mut-MEK5 4.
`COc1ccc(-c2nc(CN3CCN(c4cc(C)nc(C)c4)CC3)c(C)o2)c2ccccc12` gave Apaf1 inhib 8, MEKK3 PB1 HTS 107, MEKK2 WT-MEK5 158*, UBC13 polyUb 24, MEKK2 mut-MEK5 -6, MEKK2wt confirm 161, MEKK2mut-MEK5 26 and MEKK3 confirm 106.
COCCn1c(CN2CCN(C(=O)c3ccco3)CC2)nc2c1c(=O)n(C)c(=O)n2C was read as Apaf1 inhib -1, MEKK3 PB1 HTS 93, MEKK2 WT-MEK5 91, UBC13 polyUb 3 and MEKK2 mut-MEK5 -10.
COc1ccc2nc(NC(=O)Cn3cnc4ccccc4c3=O)sc2c1 was read as Apaf1 inhib -6, MEKK3 PB1 HTS 68*[inhibitor], MEKK2 WT-MEK5 49*[inhibitor], UBC13 polyUb -2, MEKK2 mut-MEK5 -31, MEKK2wt confirm 102, MEKK2mut-MEK5 2 and MEKK3 confirm 100.
For Fc1ccccc1NC(=S)N1CCN(Cc2ccc3c(c2)OCO3)CC1 the results were Apaf1 inhib 0, MEKK3 PB1 HTS 136*, MEKK2 WT-MEK5 116, UBC13 polyUb 5, MEKK2 mut-MEK5 5, MEKK2wt confirm 96, MEKK2mut-MEK5 -3 and MEKK3 confirm 94.
`O=C(COC(=O)c1ccccc1SCC(=O)NC1CCS(=O)(=O)C1)NC1CCS(=O)(=O)C1` (stereo not given) gave Apaf1 inhib -5, MEKK3 PB1 HTS 2.0*[inhibitor], MEKK2 WT-MEK5 1.0*[inhibitor], UBC13 polyUb -22, MEKK2 mut-MEK5 -60, MEKK2wt confirm 91, MEKK2mut-MEK5 -9 and MEKK3 confirm 86.
For COc1ccccc1CN1CCCC(CN(CCN(C)C)C(=O)C2CCCC2)C1 (stereo not given) the results were Apaf1 inhib -1, MEKK3 PB1 HTS 111, MEKK2 WT-MEK5 135*, UBC13 polyUb 6, MEKK2 mut-MEK5 34*, MEKK2wt confirm 112, MEKK2mut-MEK5 10 and MEKK3 confirm 101.
For CCN(C(=O)COC(=O)c1cc(=O)[nH]c2ccccc12)C1CCS(=O)(=O)C1 (stereo not given) the results were Apaf1 inhib -6, MEKK3 PB1 HTS 37*[inhibitor], MEKK2 WT-MEK5 37*[inhibitor], UBC13 polyUb 2, MEKK2 mut-MEK5 -14, MEKK2wt confirm 98, MEKK2mut-MEK5 3 and MEKK3 confirm 101.
Screening Nc1ccccc1SC1CC(=O)N(c2ccccc2Cl)C1=O (stereo not given) returned Apaf1 inhib 6, MEKK3 PB1 HTS 49*[inhibitor], MEKK2 WT-MEK5 59, UBC13 polyUb 9, MEKK2 mut-MEK5 -24, MEKK2wt confirm 101, MEKK2mut-MEK5 7 and MEKK3 confirm 102.
For C=CCNC(=S)Nc1cccc(NC(=S)NCC=C)c1 the results were Apaf1 inhib -3, MEKK3 PB1 HTS 101, MEKK2 WT-MEK5 99, UBC13 polyUb -3 and MEKK2 mut-MEK5 -1.
CCOc1ccccc1OCCCOc1ccc(C)cc1Cl was read as Apaf1 inhib 13, MEKK3 PB1 HTS 108, MEKK2 WT-MEK5 108, UBC13 polyUb -2 and MEKK2 mut-MEK5 5.
Screening Cc1cccc(OCC(O)CN2CC3(C)CC2CC(C)(C)C3)c1 (stereo not given) returned Apaf1 inhib -6, MEKK3 PB1 HTS 96, MEKK2 WT-MEK5 99, UBC13 polyUb 6 and MEKK2 mut-MEK5 -2.
`CCOC(=O)c1ccc(NC(=O)c2nn(CC)cc2Br)cc1` gave Apaf1 inhib -17, MEKK3 PB1 HTS 0.0*[inhibitor], MEKK2 WT-MEK5 -4.0*[inhibitor], UBC13 polyUb 0, MEKK2 mut-MEK5 -39, MEKK2wt confirm 101, MEKK2mut-MEK5 -2 and MEKK3 confirm 101.
`O=C(COc1ccc(F)cc1)c1c(O)cc(O)cc1O` gave Apaf1 inhib -4, MEKK3 PB1 HTS 132*, MEKK2 WT-MEK5 115, UBC13 polyUb -2, MEKK2 mut-MEK5 24, MEKK2wt confirm 104, MEKK2mut-MEK5 2 and MEKK3 confirm 101.
`Cc1nn(-c2ccccc2)c(Cl)c1CN(C(=O)CCl)c1ccc(Cl)cc1` gave MEKK3 PB1 HTS 145*, MEKK2 WT-MEK5 112, MEKK2 mut-MEK5 3, MEKK2wt confirm 100, MEKK2mut-MEK5 -2 and MEKK3 confirm 103.
Screening Cc1cc(N/N=C/c2ccccc2)nc(NCc2ccccc2)n1 returned Apaf1 inhib 14, MEKK3 PB1 HTS 107, MEKK2 WT-MEK5 175*, UBC13 polyUb 9, MEKK2 mut-MEK5 32, MEKK2wt confirm 153, MEKK2mut-MEK5 31 and MEKK3 confirm 111.
`Cc1ccc(C)c(SCC(=O)OCC(=O)NCCNC(=O)COC(=O)CSc2cc(C)ccc2C)c1` gave Apaf1 inhib 39 and UBC13 polyUb 12.
For C[C@@H](CN1C2=NC[C@H](Cc3ccc(O)cc3)N2C[C@H]1Cc1ccc(O)cc1)NC(=O)CCC1CCCCC1 the results were Apaf1 inhib 3, MEKK3 PB1 HTS 105, MEKK2 WT-MEK5 141*, UBC13 polyUb 44, MEKK2 mut-MEK5 27, MEKK2wt confirm 129, MEKK2mut-MEK5 11 and MEKK3 confirm 101.
For Cc1ccc2c(c1)c1c(n2CC(O)CNC(CO)(CO)CO)CCCC1 (stereo not given) the results were Apaf1 inhib 1, MEKK3 PB1 HTS 114, MEKK2 WT-MEK5 127, UBC13 polyUb 16 and MEKK2 mut-MEK5 9.
